# Source: PMC3353655 (Journal of the American Chemical Society, 2012)
# Experiments:
# Sortase B (SrtB) = molecular target: T1, Sortase B (SrtB) (Staphylococcus aureus, UniProt Q2FZE3); experiment: Fluorescence polarization binding of fluorescein-labeled lantipeptides to SrtB
# T1 sequence (Q2FZE3 31-244 limits assumed): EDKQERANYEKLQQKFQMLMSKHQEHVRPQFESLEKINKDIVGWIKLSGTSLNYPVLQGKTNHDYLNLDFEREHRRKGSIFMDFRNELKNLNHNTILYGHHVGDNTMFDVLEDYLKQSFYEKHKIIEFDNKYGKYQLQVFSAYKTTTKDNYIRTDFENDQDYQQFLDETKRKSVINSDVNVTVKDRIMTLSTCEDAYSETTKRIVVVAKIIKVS
# In short: (§1)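 Binding constants were measured by fluorescence polarization. Test compounds were synthetic lantipeptides labeled with 5-carboxyfluorescein, with a C-terminal polyethylene glycol tail added for solubility. Sortase B was run in the same format as Sortase A. Each data point is the average of at least three independent measurements.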
# SrtA = experiment: Inhibition of SrtA catalyzed cleavage of a peptide substrate; assay type: biochemical, Staphylococcus aureus; settings: peptide at a concentration of up to 1 mM; data not shown
# In short: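 SrtA cleaved a peptide substrate; this reaction has a Km of 80 μM. The test compound was tested at concentrations up to 1 mM.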
# Sortase A (SrtA) = molecular target: T2, Sortase A (SrtA) (Staphylococcus aureus, UniProt Q2FV99); experiment: Fluorescence polarization binding of fluorescein-labeled lantipeptides to SrtA; settings: SrtA binding compared with 2(2S,6R)
# T2 sequence (Q2FV99 60-206 limits assumed): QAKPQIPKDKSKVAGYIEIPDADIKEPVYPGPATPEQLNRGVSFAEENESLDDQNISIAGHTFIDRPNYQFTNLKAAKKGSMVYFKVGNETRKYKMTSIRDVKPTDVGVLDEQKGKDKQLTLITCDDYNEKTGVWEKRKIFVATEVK
# In short: as §1
smiles,measurement,setting,value
"CC[C@H](C)[C@H](NC(=O)[C@H](CCCNC(=N)N)NC(=O)CNC(=O)[C@H](Cc1c[nH]c2ccccc12)NC(=O)[C@@H]1CSC[C@@H](NC(=O)[C@H](Cc2ccc(O)cc2)NC(=O)[C@H](Cc2c[nH]c3ccccc23)NC(=O)[C@H](CC(C)C)NC(=O)CNC(=O)[C@H](CCCNC(=N)N)NC(=O)c2ccc3c(c2)C(=O)OC32c3ccc(O)cc3Oc3cc(O)ccc32)C(=O)N[C@@H](CC(C)C)C(=O)N[C@@H](CO)C(=O)N1)C(=O)NCC(=O)N[C@@H](CCCNC(=N)N)C(=O)N[C@@H](CCCNC(=N)N)C(=O)NCCCOCCOCCOCCCNC(=O)CCC(=O)NCCCOCCOCCOCCCNC(=O)CCC(=O)NCCCOCCOCCOCCCNC(=O)CCC(=O)N[C@@H](C)C(=O)O [2(2S,6R)]",affinity to SrtB (in words),Sortase B (SrtB); fluorescein-labeled peptide,no detectable affinity
same,Kd,"Sortase B (SrtB); read-out: Kd [μM], SrtB, SrtA was replaced by Sortase B (SrtB), 50 mM Tris HCl, 50 mM NaCl, 5 mM CaCl2, 1.2 mM TCEP, average of at least three independent measurements",> 300 µM
same,inhibition of SrtA catalyzed cleavage of a peptide substrate,SrtA,unable to inhibit
"CC[C@H](C)[C@H](NC(=O)[C@H](CCCNC(=N)N)NC(=O)CNC(=O)[C@H](Cc1c[nH]c2ccccc12)NC(=O)[C@@H]1CSC[C@@H](NC(=O)[C@H](Cc2ccc(O)cc2)NC(=O)[C@H](Cc2c[nH]c3ccccc23)NC(=O)[C@H](CC(C)C)NC(=O)CNC(=O)[C@H](CCCNC(=N)N)NC(=O)c2ccc3c(c2)C(=O)OC32c3ccc(O)cc3Oc3cc(O)ccc32)C(=O)N[C@@H](CC(C)C)C(=O)N[C@@H]([C@@H](C)O)C(=O)N1)C(=O)NCC(=O)N[C@@H](CCCNC(=N)N)C(=O)N[C@@H](CCCNC(=N)N)C(=O)NCCCOCCOCCOCCCNC(=O)CCC(=O)NCCCOCCOCCOCCCNC(=O)CCC(=O)NCCCOCCOCCOCCCNC(=O)CCC(=O)N[C@@H](C)C(=O)O [6(2S,6R)]","fold weaker binder than 2(2S,6R)",Sortase A (SrtA),10 fold
